Data from ChEMBL document CHEMBL2151030, “Improving the solubility of a new class of antiinflammatory pharmacodynamic hybrids, that release nitric oxide and inhibit cycloxygenase-2 isoenzyme” (Eur J Med Chem, 2012).
Values after ≈ are worked out from the molar mass of the structure shown.

Assays:
J774 = experiment: Selectivity index, ratio of IC50 for COX1-mediated PGE2 production to IC50 for COX2-mediated PGE2 production in mouse J774 cells; assay type: cell-based
In short: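 Ratio of the COX-1 IC50 to the COX-2 IC50, both from PGE2 RIA in J774 cells. For COX-1, cells were given compound for 15 min, then 15 μM arachidonic acid for 30 min; lower concentrations (0.01–1 μM) were tested when warranted. For COX-2, cells were given LPS 10 µg/mL for 24 h with compound at 0.01–10 μM. IC50 came from a sigmoidal variable-slope fit.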

[1] = molecular target: T1, Prostaglandin G/H synthase 2 (Mus musculus) (UniProt Q05769); experiment: Inhibition of COX2-mediated PGE2 production in LPS-induced mouse J774 cells by radioimmunoassay relative to control; assay type: cell-based; parameters: concentration or dose not given beside the values; settings: concentration not given here
T1 sequence (whole entry): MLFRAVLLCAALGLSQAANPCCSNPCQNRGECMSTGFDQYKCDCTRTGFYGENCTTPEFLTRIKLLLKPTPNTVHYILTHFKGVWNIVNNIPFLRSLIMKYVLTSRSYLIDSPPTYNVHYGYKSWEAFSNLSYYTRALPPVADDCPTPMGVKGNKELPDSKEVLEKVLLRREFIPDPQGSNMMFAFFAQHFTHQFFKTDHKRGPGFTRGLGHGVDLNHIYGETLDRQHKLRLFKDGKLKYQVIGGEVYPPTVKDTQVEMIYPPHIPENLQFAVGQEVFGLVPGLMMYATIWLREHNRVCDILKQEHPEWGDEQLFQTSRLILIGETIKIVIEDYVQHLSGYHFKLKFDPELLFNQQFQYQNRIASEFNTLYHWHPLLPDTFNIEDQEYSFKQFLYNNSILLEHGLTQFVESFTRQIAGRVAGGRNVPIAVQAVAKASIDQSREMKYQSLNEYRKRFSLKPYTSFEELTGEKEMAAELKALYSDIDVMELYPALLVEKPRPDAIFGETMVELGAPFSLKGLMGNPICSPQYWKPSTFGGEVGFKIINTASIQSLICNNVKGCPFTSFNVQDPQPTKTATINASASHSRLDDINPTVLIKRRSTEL
In short: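 J774 cells, cultured as for the COX-1 assay, were stimulated 24 h with E. coli LPS (10 µg/mL) to induce COX-2, with or without compound at 0.01–10 μM. Supernatant PGE2 was measured by RIA as % inhibition versus control, triplicate wells, mean of three experiments. IC50 came from a sigmoidal variable-slope dose-response fit.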

[2] = molecular target: T2, Prostaglandin G/H synthase 1 (Mus musculus) (UniProt P22437); experiment: Inhibition of COX1-mediated PGE2 production in mouse J774 cells at 10 uM preincubated for 15 mins measured after 30 mins by radioimmunoassay relative to control; assay type: cell-based
T2 sequence (whole entry): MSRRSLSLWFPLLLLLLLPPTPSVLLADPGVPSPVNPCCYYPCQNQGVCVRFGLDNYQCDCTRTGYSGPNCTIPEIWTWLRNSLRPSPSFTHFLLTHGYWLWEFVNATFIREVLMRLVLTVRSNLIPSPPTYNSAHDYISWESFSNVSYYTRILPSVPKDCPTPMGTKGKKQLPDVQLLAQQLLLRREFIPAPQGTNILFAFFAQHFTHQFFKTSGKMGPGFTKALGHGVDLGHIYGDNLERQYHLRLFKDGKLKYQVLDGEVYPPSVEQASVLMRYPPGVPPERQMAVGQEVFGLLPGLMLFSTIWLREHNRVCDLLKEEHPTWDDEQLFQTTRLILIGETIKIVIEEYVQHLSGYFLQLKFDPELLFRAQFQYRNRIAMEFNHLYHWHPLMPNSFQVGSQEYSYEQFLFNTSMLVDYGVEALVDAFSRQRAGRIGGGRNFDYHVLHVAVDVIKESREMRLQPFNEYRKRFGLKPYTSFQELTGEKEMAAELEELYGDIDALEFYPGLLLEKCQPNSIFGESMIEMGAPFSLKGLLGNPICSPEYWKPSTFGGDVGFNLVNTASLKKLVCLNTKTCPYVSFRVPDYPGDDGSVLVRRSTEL
In short: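 Murine J774 macrophages in DMEM with 10% FBS, glutamine, HEPES, pyruvate and antibiotics, adhered 2 h at 37 °C in 5% CO2. Medium was refreshed, cells were pretreated with compound for 15 min, then given 15 μM arachidonic acid for 30 min at 37 °C. PGE2 in supernatant was measured by RIA as % inhibition versus control, triplicate wells, mean of three experiments.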

[3] = molecular target: T3, Prostaglandin G/H synthase 2 (Mus musculus, UniProt Q05769); experiment: Inhibition of COX2-mediated PGE2 production in LPS-induced mouse J774 cells by radioimmunoassay; assay type: cell-based
T3 sequence (Q05769 whole entry): T1 sequence (whole entry)
In short: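 J774 murine macrophages stimulated 24 h with E. coli LPS (10 µg/mL) to induce COX-2, with or without compound (0.01–10 μM). Supernatant PGE2 measured by RIA; percent inhibition against controls. Triplicate wells, mean of three experiments; IC50 from sigmoidal variable-slope fit.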

[4] = molecular target: T4, Prostaglandin G/H synthase 1 (Mus musculus, UniProt P22437); experiment: Inhibition of COX1-mediated PGE2 production in mouse J774 cells preincubated for 15 mins measured after 30 mins by radioimmunoassay; assay type: cell-based
T4 sequence (P22437 whole entry): T2 sequence (whole entry)
In short: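 Murine J774 macrophages in DMEM/10% FBS, adhered 2 h at 37 °C. […] Supernatant PGE2 measured by RIA. Triplicate wells, mean of three experiments; IC50 by sigmoidal variable-slope fit.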

Rattus norvegicus [5] = experiment: Antiinflammatory activity in rat assessed as reduction of carrageenan-induced paw pressure at 40 mg/kg, po after 15 mins post carrageenan-challenge; assay type: functional; parameters: scale not given: the % may be the effect or the level left
In short: (§1)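 Rats (Sprague-Dawley or Wistar, 150-200 g) received intraplantar carrageenan 4 h before testing, then oral compound or CMC vehicle. Paw-pressure threshold read before treatment and at 15, 30, 45 and 60 min after treatment, compared with saline and carrageenan controls.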

Liver = experiment: Induction of nitrite/nitrate production in Wistar rat liver homogenates at 1 mM; assay type: functional, tissue-based; settings: TDE = time-dependent effect
In short: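 Liver from male Wistar rats (250–350 g), perfused with cold buffer (pH 7.4), homogenized 1:5 w/v. Homogenate in K2HPO4/EDTA buffer pH 7.4 with 1 mM glutathione, NADH and NADPH at 37 °C; compound added from DMSO at 1 mM final. Aliquots at 5-120 min into H2SO4/KI; quantified against sodium nitrite calibration.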

Mus musculus [6] = experiment: Analgesic activity in Swiss albino mouse assessed as reduction of acetic acid-induced writhing at 42 nmol/kg, po after 5 mins; assay type: functional; parameters: scale not given: the % may be the effect or the level left
In short: (§2)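 Male Swiss albino mice (23-25 g), standard diet and water ad libitum, 23 ± 1 °C, 12 h light/dark cycle. Test compound given orally; 0.6% acetic acid (10 mL/kg) injected ip. Stretching movements counted for 10 min, beginning 5 min after administration.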

[7] = Solubility of the compound in PBS buffer at pH 7.4 by HPLC analysis; assay type: physicochemical
In short: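 20 mM DMSO stocks diluted 1:100 into 0.01 M PBS pH 7.4 in duplicate wells of a solubility filter plate, shaken 90 min at 300 rpm. Seven-point calibration standards from 1 to 200 μM.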

Rattus norvegicus [8] = experiment: Antiinflammatory activity in rat assessed as reduction of carrageenan-induced paw pressure at 20 mg/kg, po after 15 mins post carrageenan-challenge; assay type: functional; parameters: scale not given: the % may be the effect or the level left; in short: as §1
Rattus norvegicus [9] = experiment: Antiinflammatory activity in rat assessed as reduction of carrageenan-induced paw pressure at 40 mg/kg, po after 60 mins post carrageenan-challenge; assay type: functional; parameters: scale not given: the % may be the effect or the level left; in short: as §1
Mus musculus [10] = experiment: Analgesic activity in Swiss albino mouse assessed as reduction of acetic acid-induced writhing at 21 nmol/kg, po after 5 mins; assay type: functional; parameters: scale not given: the % may be the effect or the level left; in short: as §2
Rattus norvegicus [11] = experiment: Antiinflammatory activity in rat assessed as reduction of carrageenan-induced oedema in right hind paw at 40 mg/kg, po after 4 hrs post carrageenan-challenge; assay type: functional; parameters: scale not given: the % may be the effect or the level left
In short: (§3)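 Sprague-Dawley or Wistar rats (150-200 g). Carrageenan injected intraplantar; oral treatment with test compound or CMC vehicle. Right hind paw volume measured 4 h after carrageenan and compared with saline- and carrageenan-treated controls.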

[12] = Solubility of the compound in simulated gastric fluid without pepsin at pH 1.5 by HPLC analysis; assay type: physicochemical
In short: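 Compound from 20 mM DMSO stock diluted 1:100 into 0.05 M simulated gastric fluid without pepsin (pH 1.5 with HCl), duplicate wells on a solubility filter plate, shaken 90 min at 300 rpm. Seven-point calibration standards from 1 to 200 μM.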

Rattus norvegicus [13] = experiment: Antiinflammatory activity in rat assessed as reduction of carrageenan-induced paw pressure at 20 mg/kg, po after 60 mins post carrageenan-challenge; assay type: functional; parameters: scale not given: the % may be the effect or the level left; in short: as §1
Rattus norvegicus [14] = experiment: Antiinflammatory activity in rat assessed as reduction of carrageenan-induced paw pressure at 40 mg/kg, po after 45 mins post carrageenan-challenge; assay type: functional; parameters: scale not given: the % may be the effect or the level left; in short: as §1
Rattus norvegicus [15] = experiment: Antiinflammatory activity in rat assessed as reduction of carrageenan-induced paw pressure at 20 mg/kg, po after 45 mins post carrageenan-challenge; assay type: functional; parameters: scale not given: the % may be the effect or the level left; in short: as §1
Rattus norvegicus [16] = experiment: Antiinflammatory activity in rat assessed as reduction of carrageenan-induced paw pressure at 40 mg/kg, po after 30 mins post carrageenan-challenge; assay type: functional; parameters: scale not given: the % may be the effect or the level left; in short: as §1
Rattus norvegicus [17] = experiment: Antiinflammatory activity in rat assessed as reduction of carrageenan-induced oedema in right hind paw at 20 mg/kg, po after 4 hrs post carrageenan-challenge; assay type: functional; parameters: scale not given: the % may be the effect or the level left; in short: as §3
Rattus norvegicus [18] = experiment: Antiinflammatory activity in rat assessed as reduction of carrageenan-induced paw pressure at 20 mg/kg, po after 30 mins post carrageenan-challenge; assay type: functional; parameters: scale not given: the % may be the effect or the level left; in short: as §1
Mus musculus [19] = experiment: Analgesic activity in Swiss albino mouse assessed as reduction of acetic acid-induced writhing at 5.5 nmol/kg, po after 5 mins; assay type: functional; parameters: scale not given: the % may be the effect or the level left; in short: as §2
Mus musculus [20] = experiment: Analgesic activity in Swiss albino mouse assessed as reduction of acetic acid-induced writhing at 18.4 nmol/kg, po after 5 mins; assay type: functional; parameters: scale not given: the % may be the effect or the level left; in short: as §2
Mus musculus [21] = experiment: Analgesic activity in Swiss albino mouse assessed as reduction of acetic acid-induced writhing at 73.6 nmol/kg, po after 5 mins; assay type: functional; parameters: scale not given: the % may be the effect or the level left; in short: as §2
Mus musculus [22] = experiment: Analgesic activity in Swiss albino mouse assessed as reduction of acetic acid-induced writhing at 36.8 nmol/kg, po after 5 mins; assay type: functional; parameters: scale not given: the % may be the effect or the level left; in short: as §2
Aorta = experiment: Vasorelaxant activity in Wistar rat endothelium-denuded thoracic aortic ring assessed as inhibition of KCl-induced contractile tone in presence of guanylate cyclase inhibitor ODQ; assay type: functional, tissue-based
In short: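 Male normotensive Wistar rats (250–350 g); thoracic aortic rings, endothelium removed by rubbing, removal confirmed by <10% relaxation to ACh (10 µM) in KCl (30 mM)-contracted rings. ODQ 1 µM incubated after confirmation; rings contracted with KCl 30 mM, then 3-fold increasing compound concentrations (1 nM–10 µM). Isometric tension; pIC50 from half reduction of KCl tone; mean ± SE, 6–10 experiments.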

inhibition [1] [%]	inhibition [2] [%]	IC50 [3] [nM]	IC50 [4] [nM]	solubility [7] [µM]	solubility [12] [µM]	Structure (SMILES)	Ratio IC50 (J774)	Activity (Rattus norvegicus [5]) [%]	Activity (Rattus norvegicus [8]) [%]	Activity (Rattus norvegicus [9]) [%]	Activity (Rattus norvegicus [11]) [%]	Activity (Rattus norvegicus [13]) [%]	Activity (Rattus norvegicus [14]) [%]	Activity (Rattus norvegicus [15]) [%]	Activity (Rattus norvegicus [16]) [%]	Activity (Rattus norvegicus [17]) [%]	Activity (Rattus norvegicus [18]) [%]	also measured
100	10	220	> 10000	–	–	Cc1c(C(N)C(=O)OCCCCO)cc(-c2ccc(S(C)(=O)=O)cc2)n1-c1ccc(F)cc1 (stereo unspecified)	> 45.5	–	–	–	–	–	–	–	–	–	–	–
100	23	760	> 10000	–	–	Cc1c(C(N)C(=O)OCCCO)cc(-c2ccc(S(C)(=O)=O)cc2)n1-c1ccc(F)cc1 (stereo unspecified)	> 13.2	–	–	–	–	–	–	–	–	–	–	–
–	–	–	–	1.6 (≈ 0.762 µg/mL)	< 1	Cc1c(CC(=O)OCCO[N+](=O)[O-])cc(-c2ccc(S(C)(=O)=O)cc2)n1-c1cccc(F)c1	–	50	18	23	40	10	60	29	80	17	35	Activity (Liver): tde; Activity (Mus musculus [6]): 48.8%; Activity (Mus musculus [10]): 30.8%
95	0	–	> 10000	80 (≈ 40.4 µg/mL)	> 200	Cc1c(C(N)C(=O)OCCCO[N+](=O)[O-])cc(-c2ccc(S(C)(=O)=O)cc2)n1-c1ccc(F)cc1 (stereo unspecified)	> 12.2	40	25	16	45	15	53	27	70	15	44	Activity (Mus musculus [19]): 19%; Activity (Mus musculus [20]): 36.2%; Activity (Mus musculus [21]): 59.6%; Activity (Mus musculus [22]): 46.1%; IC50 (Aorta): 2190 nM
79	30	1190	> 10000	–	–	Cc1c(C(N)C(=O)OCCCO)cc(-c2ccc(S(C)(=O)=O)cc2)n1-c1cccc(F)c1 (stereo unspecified)	> 8.4	–	–	–	–	–	–	–	–	–	–	–
